Results: paper PMC5648736 (Clinical Pharmacokinetics, 2017)
Read-outs that look alike come from different tables or passages of the source. Marks after values point to notes of the source that are not given here.

Key:
[1] = cited from earlier work
[2] = Safety of initial single dose semaglutide 10 µg/kg; format: in vivo, human
Method in brief: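 Initial cohort received a single weight-based dose, with ESRD subjects dosed 1–24 h after haemodialysis. Safety was judged from reported AEs, serious AEs, and gastrointestinal frequency and severity. Hypoglycaemia was classed as major, minor or symptoms-only by ability to self-treat and a 3.1 mmol/L plasma glucose cut-off. This cohort was evaluated for safety only and excluded from pharmacokinetic analysis.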

[3] = Safety and tolerability of single dose semaglutide 0.5 mg; format: in vivo, human; settings: single SC 0.5 mg
Method in brief: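 Single 0.5 mg subcutaneous injection into the thigh by pen. ESRD subjects were dosed 1–24 h after haemodialysis, with no dialysis for 48 h after. Monitoring covered AEs, physical exam, ECG, vital signs, plasma glucose and clinical labs (biochemistry, haematology, urinalysis). TEAEs counted from dosing day to follow-up +14 days (~5 weeks). Hypoglycaemia: major = unable to self-treat; minor = self-treated with glucose <3.1 mmol/L. Descriptive statistics.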

[4] = format: in vivo, human; settings: for AUC∞ estimated ratio (95% CI): unadjusted ANCOVA; for C max estimated ratio (90% CI): unadjusted; for t ½: geometric mean (CV%)
[5] = single dose 10 µg/kg, six subjects
[6] = ESRD vs normal, adjusted for age, sex, log(weight), single SC 0.5 mg
[7] = mild RI vs normal, adjusted for age, sex, log(weight), single SC 0.5 mg
[8] = moderate RI vs normal, adjusted for age, sex, log(weight), single SC 0.5 mg
[9] = severe RI vs normal, adjusted for age, sex, log(weight), single SC 0.5 mg

For `CC[C@H](C)[C@H](NC(=O)[C@H](Cc1ccccc1)NC(=O)[C@H](CCC(=O)O)NC(=O)[C@H](CCCCNC(=O)COCCOCCNC(=O)COCCOCCNC(=O)CC[C@H](NC(=O)CCCCCCCCCCCCCCCCC(=O)O)C(=O)O)NC(=O)[C@H](C)NC(=O)[C@H](C)NC(=O)[C@H](CCC(N)=O)NC(=O)CNC(=O)[C@H](CCC(=O)O)NC(=O)[C@H](CC(C)C)NC(=O)[C@H](Cc1ccc(O)cc1)NC(=O)[C@H](CO)NC(=O)[C@H](CO)NC(=O)[C@@H](NC(=O)[C@H](CC(=O)O)NC(=O)[C@H](CO)NC(=O)[C@@H](NC(=O)[C@H](Cc1ccccc1)NC(=O)[C@@H](NC(=O)CNC(=O)[C@H](CCC(=O)O)NC(=O)C(C)(C)NC(=O)[C@@H](N)Cc1cnc[nH]1)[C@@H](C)O)[C@@H](C)O)C(C)C)C(=O)N[C@@H](C)C(=O)N[C@@H](Cc1c[nH]c2ccccc12)C(=O)N[C@@H](CC(C)C)C(=O)N[C@H](C(=O)N[C@@H](CCCNC(=N)N)C(=O)NCC(=O)N[C@@H](CCCNC(=N)N)C(=O)NCC(=O)O)C(C)C` [semaglutide, Semaglutide], the “t ½ in humans” value [1] is given as “approximately 1 week”, the “tolerability as starting dose” value ([2]; single dose 10 µg/kg (0.7–1.2 mg), six subjects (three severe RI, three ESRD)) is given as “not considered a tolerable starting dose” and the “minor or symptoms-only hypoglycemia” value [2, 5] is given as “three experienced minor or symptoms-only hypoglycemia”. For the same compound, the “significant nausea and/or vomiting” value [2, 5] was “five experienced significant nausea and/or vomiting”, the “vital signs, electrocardiogram, physical examinations, clinical laboratory assessments” value ([3]; all groups) was “No clinically significant values or appreciable changes” and the “serious or severe TEAEs” value ([3]; all groups, n=56) was “none were serious or severe”. For the same compound, the minor hypoglycemia ([3]; moderate RI and ESRD groups) was “one subject with moderate RI and one with ESRD experienced minor hypoglycemia”, the symptoms-only hypoglycemia ([3]; moderate RI group) was “two subjects in the moderate RI group experienced symptoms-only hypoglycemia” and the major hypoglycemic events ([3]; one subject with severe RI without type 2 diabetes) was “two major hypoglycemic events”. The “AUC48 ratio (ESRD group/normal renal function group), adjusted” value ([4]; 0–48 h, without hemodialysis, adjusted for age, sex, body weight, (90% CI)) was 0.81, the “AUC48–96 ratio (ESRD group/normal renal function group), adjusted” value ([4]; 48–96 h, with hemodialysis, adjusted for age, sex, body weight, (90% CI)) was 0.93 and the “effect of hemodialysis on pharmacokinetics” value ([4]; ESRD group, AUC48 vs AUC48–96 ratios) was “hemodialysis did not appear to affect the pharmacokinetics”. The “AUC∞ estimated ratio (95% CI)” value ([4]; ESRD vs normal renal function, single SC 0.5 mg) was 0.99 (0.82–1.19), the “AUC∞ estimated ratio (95% CI), adjusted analysis” value [4, 6] was 1.10 (0.94–1.28) and the “C max estimated ratio (90% CI), adjusted analysis” value [4, 6] was 0.82 (0.66–1.01). The “C max estimated ratio (90% CI)” value ([4]; ESRD vs normal, single SC 0.5 mg) was 0.72 (0.57–0.91), the “t ½” value ([4]; ESRD, single SC 0.5 mg, n=9) was 243 (19)^b h and the “C max lower in subjects with RI than in subjects with normal renal function” value ([4]; all RI groups, adjusted for age, sex, log(weight), single SC 0.5 mg) was 10–20%. The “AUC∞ estimated ratio (95% CI)” value ([4]; mild RI vs normal renal function, single SC 0.5 mg) was 1.01 (0.83–1.21), the “AUC∞ estimated ratio (95% CI), adjusted analysis” value [4, 7] was 0.99 (0.85–1.16) and the “C max estimated ratio (90% CI), adjusted analysis” value [4, 7] was 0.90 (0.73–1.11). For the same compound, the “C max estimated ratio (90% CI)” value ([4]; mild RI vs normal, single SC 0.5 mg) was 0.95 (0.76–1.20), the “t ½” value ([4]; mild RI, single SC 0.5 mg, n=9) was 169 (14)^b h and the “mean C max across the other groups” value ([4]; mild, moderate and severe RI groups, single SC 0.5 mg) was 9.0 to 9.8 nM. The “AUC∞ estimated ratio (95% CI)” value ([4]; moderate RI vs normal renal function, single SC 0.5 mg) was 1.15 (0.96–1.38), the “AUC∞ estimated ratio (95% CI), adjusted analysis” value [4, 8] was 1.07 (0.91–1.27) and the “C max estimated ratio (90% CI), adjusted analysis” value [4, 8] was 0.79 (0.64–0.99). For the same compound, the “C max estimated ratio (90% CI)” value ([4]; moderate RI vs normal, single SC 0.5 mg) was 0.88 (0.70–1.10), the “t ½” value ([4]; moderate RI, single SC 0.5 mg, n=10) was 201 (14)^c h and the “t max range across the groups” value ([4]; range of group medians, single SC 0.5 mg) was 24 to 51 h. For the same compound, the “AUC∞ estimated ratio (95% CI)” value ([4]; severe RI vs normal renal function, single SC 0.5 mg) was 1.22 (1.02–1.47), the “AUC∞ estimated ratio (95% CI), adjusted analysis” value [4, 9] was 1.13 (0.97–1.32) and the “C max estimated ratio (90% CI), adjusted analysis” value [4, 9] was 0.86 (0.70–1.06). For the same compound, the “C max estimated ratio (90% CI)” value ([4]; severe RI vs normal, single SC 0.5 mg) was 0.95 (0.75–1.19) and the increase in exposure ([4]; subjects with CLCR 10 mL/min versus CLCR 90 mL/min, from slope −0.06) was 14%.
